Test results reported in the M2OR odorant receptor database.
Residue numbers refer to the chain shown, from its start.

Legend:
Conditions in all cases: stereoisomer not certain
O4F15 S149F = test system: T1, O4F15 S149F
T1 sequence (whole entry): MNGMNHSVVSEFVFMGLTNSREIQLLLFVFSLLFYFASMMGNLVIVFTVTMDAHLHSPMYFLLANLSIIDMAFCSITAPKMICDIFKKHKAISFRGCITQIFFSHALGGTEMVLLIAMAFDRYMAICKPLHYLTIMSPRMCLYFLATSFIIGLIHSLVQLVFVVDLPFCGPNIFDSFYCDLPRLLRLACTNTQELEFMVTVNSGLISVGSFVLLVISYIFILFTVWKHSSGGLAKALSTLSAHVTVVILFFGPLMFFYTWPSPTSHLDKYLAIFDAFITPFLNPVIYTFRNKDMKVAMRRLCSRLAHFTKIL
Summary of the method: (§1)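 Assay methods differ from source to source, frequently being transient luciferase assays in mammalian cell lines. For each receptor–molecule pair, the label responsive (active) applies when the original authors judged the measured signal statistically different from baseline, and non-responsive (inactive) applies otherwise.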

O4F17 [1] = test system: T2, O4F17
T2 sequence (whole entry): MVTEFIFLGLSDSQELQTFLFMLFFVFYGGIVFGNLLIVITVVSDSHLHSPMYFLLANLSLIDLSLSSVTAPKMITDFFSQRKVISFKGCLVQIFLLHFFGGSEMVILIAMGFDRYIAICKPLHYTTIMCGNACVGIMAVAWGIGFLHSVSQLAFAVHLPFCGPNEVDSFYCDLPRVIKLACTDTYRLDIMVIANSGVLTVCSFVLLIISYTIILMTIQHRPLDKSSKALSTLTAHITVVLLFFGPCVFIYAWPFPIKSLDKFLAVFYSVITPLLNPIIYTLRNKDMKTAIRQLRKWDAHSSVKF
Summary of the method: as §1

O4F17 [2] = test system: T3, O4F17; remark: listed apart in the source
T3 sequence (whole entry): T2 sequence (whole entry) with E15G, Q293R
Summary of the method: as §1

O4F21 F44L = test system: T4, O4F21 F44L
T4 sequence (whole entry): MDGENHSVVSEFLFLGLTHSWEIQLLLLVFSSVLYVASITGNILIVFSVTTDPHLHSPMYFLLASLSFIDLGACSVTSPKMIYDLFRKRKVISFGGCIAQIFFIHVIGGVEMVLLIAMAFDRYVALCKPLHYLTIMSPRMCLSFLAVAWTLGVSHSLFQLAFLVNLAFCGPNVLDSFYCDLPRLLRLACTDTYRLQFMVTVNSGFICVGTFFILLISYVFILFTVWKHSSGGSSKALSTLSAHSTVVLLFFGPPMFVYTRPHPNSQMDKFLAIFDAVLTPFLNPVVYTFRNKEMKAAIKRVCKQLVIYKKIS
Summary of the method: as §1

O51A7 E8D = test system: T5, O51A7 E8D
T5 sequence (whole entry): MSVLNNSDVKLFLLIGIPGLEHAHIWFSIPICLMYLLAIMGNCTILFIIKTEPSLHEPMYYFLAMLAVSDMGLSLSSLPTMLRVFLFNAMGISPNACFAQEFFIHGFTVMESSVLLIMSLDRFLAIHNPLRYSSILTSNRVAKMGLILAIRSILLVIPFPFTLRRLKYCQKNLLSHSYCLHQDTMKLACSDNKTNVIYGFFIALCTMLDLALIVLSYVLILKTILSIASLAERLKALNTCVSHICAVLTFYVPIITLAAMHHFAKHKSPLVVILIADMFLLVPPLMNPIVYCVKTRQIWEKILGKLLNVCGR
Summary of the method: as §1

O51B2 C120R C209S P283S = test system: T6, O51B2 C120R C209S P283S
T6 sequence (whole entry): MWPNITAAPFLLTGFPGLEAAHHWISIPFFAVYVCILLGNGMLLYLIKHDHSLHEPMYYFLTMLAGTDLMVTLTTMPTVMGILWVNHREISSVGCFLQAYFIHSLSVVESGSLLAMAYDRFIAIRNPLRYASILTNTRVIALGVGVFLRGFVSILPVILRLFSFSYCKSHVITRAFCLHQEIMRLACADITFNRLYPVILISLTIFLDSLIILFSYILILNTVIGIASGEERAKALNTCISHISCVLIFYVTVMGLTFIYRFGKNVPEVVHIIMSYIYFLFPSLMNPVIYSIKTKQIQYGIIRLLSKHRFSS
Summary of the method: as §1

O51B4 M147T = test system: T7, O51B4 M147T
T7 sequence (whole entry): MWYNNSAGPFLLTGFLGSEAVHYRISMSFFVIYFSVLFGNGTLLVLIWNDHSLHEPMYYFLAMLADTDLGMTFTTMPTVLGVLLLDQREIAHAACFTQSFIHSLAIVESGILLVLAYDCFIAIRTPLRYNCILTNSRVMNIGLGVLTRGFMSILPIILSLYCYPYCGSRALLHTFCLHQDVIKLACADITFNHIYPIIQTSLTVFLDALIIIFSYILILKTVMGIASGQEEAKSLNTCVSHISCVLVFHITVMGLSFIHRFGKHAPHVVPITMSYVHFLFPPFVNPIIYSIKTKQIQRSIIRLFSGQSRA
Summary of the method: as §1

O51B4 = test system: T8, O51B4
T8 sequence (whole entry): T7 sequence (whole entry) with V36I
Summary of the method: as §1

O51B5 G5S I102T P160L = test system: T9, O51B5 G5S I102T P160L
T9 sequence (whole entry): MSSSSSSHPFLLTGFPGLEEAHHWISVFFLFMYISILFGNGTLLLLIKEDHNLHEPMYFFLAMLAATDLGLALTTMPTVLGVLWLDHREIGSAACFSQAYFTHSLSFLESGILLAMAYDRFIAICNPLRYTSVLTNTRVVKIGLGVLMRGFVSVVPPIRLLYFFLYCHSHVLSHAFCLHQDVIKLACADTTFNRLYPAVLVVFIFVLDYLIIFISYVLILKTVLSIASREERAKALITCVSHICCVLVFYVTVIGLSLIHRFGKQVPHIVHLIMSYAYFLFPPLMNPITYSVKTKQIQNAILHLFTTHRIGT
Summary of the method: as §1

O51D1 I89V = test system: T10, O51D1 I89V
T10 sequence (whole entry): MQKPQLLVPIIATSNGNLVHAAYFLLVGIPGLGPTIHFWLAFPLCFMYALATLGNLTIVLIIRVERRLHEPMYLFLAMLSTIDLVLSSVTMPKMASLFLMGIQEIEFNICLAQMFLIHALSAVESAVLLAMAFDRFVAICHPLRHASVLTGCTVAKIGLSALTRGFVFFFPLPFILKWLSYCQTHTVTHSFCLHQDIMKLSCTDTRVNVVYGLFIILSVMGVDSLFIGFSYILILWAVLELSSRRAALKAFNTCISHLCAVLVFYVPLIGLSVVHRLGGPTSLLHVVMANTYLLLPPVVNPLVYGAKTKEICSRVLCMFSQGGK
Summary of the method: as §1

O51F1 [3] = test system: T11, O51F1
T11 sequence (whole entry): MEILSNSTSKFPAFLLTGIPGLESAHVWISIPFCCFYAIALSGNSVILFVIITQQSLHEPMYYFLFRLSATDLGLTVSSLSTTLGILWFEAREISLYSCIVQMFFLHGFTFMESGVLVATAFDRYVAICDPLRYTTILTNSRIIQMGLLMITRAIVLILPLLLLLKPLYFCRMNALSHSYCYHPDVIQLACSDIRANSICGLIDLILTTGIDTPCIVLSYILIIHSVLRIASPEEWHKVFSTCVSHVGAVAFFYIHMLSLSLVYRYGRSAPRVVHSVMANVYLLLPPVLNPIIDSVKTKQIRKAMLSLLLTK
Summary of the method: as §1

O51F1 [4] = test system: T12, O51F1; remark: listed apart in the source
T12 sequence (whole entry): T11 sequence (whole entry) with A13T
Summary of the method: as §1

O51F2 Y341S = test system: T13, O51F2 Y341S
T13 sequence (whole entry): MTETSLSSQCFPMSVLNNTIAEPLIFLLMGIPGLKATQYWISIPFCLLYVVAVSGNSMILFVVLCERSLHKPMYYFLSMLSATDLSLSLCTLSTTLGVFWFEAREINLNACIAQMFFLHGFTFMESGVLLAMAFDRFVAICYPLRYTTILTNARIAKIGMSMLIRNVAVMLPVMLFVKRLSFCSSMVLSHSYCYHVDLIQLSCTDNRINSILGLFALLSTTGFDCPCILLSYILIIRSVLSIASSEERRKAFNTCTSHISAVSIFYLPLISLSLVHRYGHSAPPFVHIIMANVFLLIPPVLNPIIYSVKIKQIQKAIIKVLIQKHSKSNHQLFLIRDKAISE
Summary of the method: as §1

O51G1 = test system: T14, O51G1
T14 sequence (whole entry): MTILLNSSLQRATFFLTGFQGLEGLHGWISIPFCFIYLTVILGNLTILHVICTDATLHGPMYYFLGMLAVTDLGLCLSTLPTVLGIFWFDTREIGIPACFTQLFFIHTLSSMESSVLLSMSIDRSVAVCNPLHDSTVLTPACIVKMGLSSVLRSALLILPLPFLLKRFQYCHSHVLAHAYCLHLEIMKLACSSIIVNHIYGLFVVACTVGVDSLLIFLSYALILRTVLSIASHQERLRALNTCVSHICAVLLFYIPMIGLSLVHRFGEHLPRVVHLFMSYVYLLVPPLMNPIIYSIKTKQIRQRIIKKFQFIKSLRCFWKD
Summary of the method: as §1

O51I1 V164L = test system: T15, O51I1 V164L
T15 sequence (whole entry): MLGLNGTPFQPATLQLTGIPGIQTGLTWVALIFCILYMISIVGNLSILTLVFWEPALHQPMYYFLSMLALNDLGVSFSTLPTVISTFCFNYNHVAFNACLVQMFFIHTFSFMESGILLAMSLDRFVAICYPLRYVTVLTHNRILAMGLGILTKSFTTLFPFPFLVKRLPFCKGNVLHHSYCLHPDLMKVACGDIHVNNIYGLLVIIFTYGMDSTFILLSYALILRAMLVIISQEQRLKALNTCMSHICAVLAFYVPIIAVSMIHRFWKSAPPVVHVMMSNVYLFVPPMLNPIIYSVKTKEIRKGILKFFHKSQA
Summary of the method: as §1

O51J1 R75H I202V = test system: T16, O51J1 R75H I202V
T16 sequence (whole entry): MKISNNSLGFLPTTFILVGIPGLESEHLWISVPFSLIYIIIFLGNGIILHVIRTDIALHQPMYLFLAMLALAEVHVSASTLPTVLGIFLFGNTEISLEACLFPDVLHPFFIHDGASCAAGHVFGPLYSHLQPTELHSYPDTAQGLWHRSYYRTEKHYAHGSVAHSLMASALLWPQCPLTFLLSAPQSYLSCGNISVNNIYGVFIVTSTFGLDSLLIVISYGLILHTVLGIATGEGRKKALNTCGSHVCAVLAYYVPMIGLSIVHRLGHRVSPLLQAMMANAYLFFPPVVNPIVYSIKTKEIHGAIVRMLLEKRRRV
Summary of the method: as §1

O51L1 = test system: T17, O51L1
T17 sequence (whole entry): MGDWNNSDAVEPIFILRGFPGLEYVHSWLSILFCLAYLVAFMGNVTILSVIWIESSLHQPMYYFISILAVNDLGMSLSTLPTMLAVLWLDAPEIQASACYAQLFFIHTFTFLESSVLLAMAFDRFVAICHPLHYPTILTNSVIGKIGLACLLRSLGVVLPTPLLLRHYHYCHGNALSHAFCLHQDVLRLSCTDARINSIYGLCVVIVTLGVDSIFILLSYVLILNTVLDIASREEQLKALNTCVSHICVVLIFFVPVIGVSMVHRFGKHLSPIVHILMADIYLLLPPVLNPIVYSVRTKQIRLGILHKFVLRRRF
Summary of the method: as §1

O51T1 = test system: T18, O51T1
T18 sequence (whole entry): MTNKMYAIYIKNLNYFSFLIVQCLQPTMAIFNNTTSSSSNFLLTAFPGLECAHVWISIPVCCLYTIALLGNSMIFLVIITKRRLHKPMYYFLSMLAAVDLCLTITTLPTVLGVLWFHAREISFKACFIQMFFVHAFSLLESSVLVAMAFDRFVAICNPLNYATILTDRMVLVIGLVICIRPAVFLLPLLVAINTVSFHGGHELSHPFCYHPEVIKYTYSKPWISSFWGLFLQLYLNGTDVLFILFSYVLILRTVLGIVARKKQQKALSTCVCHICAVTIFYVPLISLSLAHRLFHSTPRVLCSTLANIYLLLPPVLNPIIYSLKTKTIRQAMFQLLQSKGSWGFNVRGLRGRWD
Summary of the method: as §1

O51V1 L36F N51T G96W = test system: T19, O51V1 L36F N51T G96W
T19 sequence (whole entry): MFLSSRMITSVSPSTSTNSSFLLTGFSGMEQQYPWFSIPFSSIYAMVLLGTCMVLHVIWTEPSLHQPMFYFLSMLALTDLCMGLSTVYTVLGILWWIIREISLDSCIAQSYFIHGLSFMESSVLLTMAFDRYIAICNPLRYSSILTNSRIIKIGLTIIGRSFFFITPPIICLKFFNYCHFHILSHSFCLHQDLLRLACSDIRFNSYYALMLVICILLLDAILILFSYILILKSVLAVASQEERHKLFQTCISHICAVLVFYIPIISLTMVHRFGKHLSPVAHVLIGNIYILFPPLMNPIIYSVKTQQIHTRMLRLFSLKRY
Summary of the method: as §1

Measured: odorant receptor agonist call

CCCC(S)CCOC(C)=O (stereo not drawn)
inactive: all assays above

CC1=NC(C)C(C)S1 (stereo not drawn)
inactive: all assays above

CC1=C(O)C(=O)C(C)O1 (stereo not drawn)
inactive: all assays above

CCCCCCC=CCCC=O
not listed: O4F15 S149F | O51F1 [4] | O51T1
inactive: all other assays above
